# Screening results: PubChem, several laboratories
# Shown is part of a subset that was picked to be rich in hits.
# NALP1 inh: NALP1 inflammasome inhibitors in reconstituted yeast, colorimetric, S. cerevisiae, triplicate retest. S. cerevisiae NALP1/ASC/caspase-1 growth, X-gal OD620, 72 h. inhibition, % at 10 µM. 280,000 compounds, 0.61% hits; in the data active = inhibition mostly above about 24%, no sharp cut-off; inactive = mostly below about 32%
# T cruzi inh: inhibitors of intracellular T. cruzi growth, primary screen, luminescence, NIH3T3 host cells; T. cruzi beta-gal in NIH3T3, 90 h; inhibition, % (no concentration beside the values); 300,000 compounds, 1.4% hits;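 active = mean inhibition across valid replicates above about 55%, limit read from the data; inconclusive = mean below that limit but half or more replicates reach it; inactive = mean below it, under half of replicates reach it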;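 also: signal also drops with host cell toxicity which is not excluded here; 0% = plate median of DMSO wells and 100% = zero luminescence signal; higher percent means less beta-gal luminescence so fewer parasites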
#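 Test system: β-gal T. cruzi (Tulahuen C4) inside NIH/3T3 cells / Quantity: 5,000 cells/well / Measured by: luminescence from GalScreen with 0.05% NP40, read after 60 min / Medium: DMEM plus 2% FBS / Measure: parasite load inhibition, % / Reagent: Tulahuen C4 trypomastigotes, 5000/well / Schedule: co-culture of at least 90 h after 3 h attachment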
# Calb FLC: C. albicans growth inhibition with fluconazole, primary screen, CaCi-2 strain, Alamar Blue fluorescence; AID 1979, 2009; growth inhibition, % (concentration not given with the values); C. albicans CaCi-2 + fluconazole, 48 h; 300,000 compounds, 0.57% hits;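 active = growth inhibition above about 58% in most replicates, limit read from the data, passing the limit was not always enough; inconclusive = exactly half the replicates above a set limit; inactive = most replicates below a set limit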;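 also: all wells also contain fluconazole at 8 µg/ml as a sub-toxic cotreatment; 0% = median of DMSO wells and 100% = median of geldanamycin control wells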
# NLRP3 yeast inh: NALP3 inflammasome inhibitors in reconstituted yeast, primary screen, luminescence, uHTS. Yeast reconstituted NLRP3/ASC/caspase-1, beta-gal luminescence, 24 h. 330,000 compounds, 0.39% hits. AID 2825, 2010. inhibition, % at 10 µM;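 active = inhibition of 50% or more; inactive = inhibition below 50%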;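 also: plate controls were induced DMSO wells for no effect and uninduced yeast grown without galactose for full effect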
# PolyA inh: polyadenylation inhibitors in yeast reporter cells, primary screen, luminescence, S. cerevisiae. S. cerevisiae SKY197-pL101 polyadenylation reporter, beta-gal luminescence; efflux-impaired pdr1/pdr3 knockout yeast; score 100 = 6 SD above DMSO. activity score, % at 12 µM. 300,000 compounds, 0.02% hits. AID 1875, 2009;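 active = lowest replicate activity score at least 50, where 100 means six control SD above control mean; inconclusive = lowest score under 50 but half or more replicates reach 50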;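 also: yeast exposed to compound for 9 h at 30 °C; higher score means more reporter readthrough which indicates perturbed polyadenylation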
# L major viab: Leishmania major promastigote growth inhibition, primary screen; Leishmania major promastigotes, resazurin fluorescence viability; inhibition, % at 10 µM; 200,000 compounds, 9% hits; AID 1063, 2008; in the data active = inhibition above about 50%;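 also: promastigotes grown with compound for 44 hours at 28 °C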
# Active calls of the source: *; ? = inconclusive; · = no result given.
SMILES,NALP1 inh,T cruzi inh,Calb FLC,NLRP3 yeast inh,PolyA inh,L major viab
COc1ccc(NC(=O)NCCN2CCN(c3cccc(Cl)c3)CC2)cc1,24,3,-3,24,-13,85*
Cn1c(Oc2ccccc2NCc2cc(Br)ccc2O)cc(=O)n(C)c1=O,17,-4,-2,9,-4,99*
COc1ccc(/C=N/NC(=O)c2ccco2)cc1Cn1nc(C)cc1C,15,-12,-6,13,22,-5
CCOC(=O)n1c(SCC(N)=O)nc2ccccc21,26*,-8,2,2,6,0
Cc1nc2ccccc2n1/N=C/c1ccc([N+](=O)[O-])o1,·,42,-47,4,-14,101*
CCc1ccc(C2=NN(CCC(=O)NC(C)CCc3ccccc3)C(=O)CC2)cc1 (stereo not given),4,32,-5,-12,31,95*
Cc1ccc(S(=O)(=O)N2CCOCC2)cc1NC(=O)C(c1ccc(Cl)cc1)C(C)C (stereo not given),·,10,11,5,-9,·
Cc1ccc(-n2[nH]c(C)c(/C=N/NC(=O)c3ccc([N+](=O)[O-])cc3)c2=O)c(C)c1,1,-46,103*,6,13,1
CC1CCN(S(=O)(=O)c2cc([N+](=O)[O-])ccc2Cl)CC1,22,35,-10,-3,4,55*
CCCC(C)C(=O)Nc1ccc(Cl)cn1 (stereo not given),15,10,1,5,-7,-8
CC(C)(C)n1nnnc1C(c1cccnc1)N1CCN(c2ccccc2F)CC1 (stereo not given),1,-11,-7,5,-11,5
Cc1ccc2nc(C)c(C(=O)NN=C3CCN(C)CC3)n2c1,-13,-15,-4,13,-4,-7
COc1ccccc1-n1cnc2cc(NCc3cccs3)ccc21,-7,13,3,18,7,96*
Cc1ccccc1-n1c(SCc2csc(Nc3ccccc3)n2)nnc1-c1cccnc1,-4,0,?,4,-14,65*
Cc1ccc[n+](CC(=O)Nc2nc3ccccc3s2)c1,0,-22,-17,10,-10,8
O=[N+]([O-])c1ccc(/C=N/Nc2nc(N3CCOCC3)nc(N3CCOCC3)n2)cc1,3,-8,-3,2,13,-4
CCOC(=O)c1ccc(S(=O)(=O)n2c(CN3CCCCC3)nc3ccccc32)cc1,18,25,28,9,-5,52*
Cc1ccc(Sc2cc(NCCCO)c([N+](=O)[O-])c3nonc23)cc1,·,56*,0,6,-20,·
CC(C)CC(=O)/C=C/n1c(=S)oc2ccccc21,24,-3,43,·,-2,9
COc1cc(CNc2ccc(N3CCN(C(C)=O)CC3)cc2)ccc1OCc1ccccc1,16,-8,-5,5,-6,-5
COc1ccccc1N1CCN(Cc2ccc(O)c3ncccc23)CC1,-10,46,-6,46,-63,101*
CC(=O)OCCN(C)c1cc(SC(C)C)c2nonc2c1[N+](=O)[O-],7,-9,-2,6,3,10
O=C(Nc1nc2ccc(Cl)cc2s1)C1CC1,·,66*,-6,-11,-56,·
O=C(COC(=O)CCCN=C1NS(=O)(=O)c2ccccc21)NC(=O)NC1CCCC1,21,-8,5,-9,4,-6
CCOC(=O)C1CCN(Cc2cnc(Oc3ccc(Cl)cc3C)s2)CC1,13,17,-21,28,-47,90*
Cc1ccc(S(=O)(=O)NCCSCc2ccccc2)cc1,4,-6,-11,19,-14,-3
CCOC(=O)c1ccc(NC(=O)CSc2ccc(-c3ccncc3)nn2)cc1,-11,22,9,10,0,75*
CC1=C(C)/C(=N\OC(=O)/C=C/c2ccccc2)C=CC1=O,11,-21,-3,5,0,100*
